RGS4 block: human RGS4 inhibition; HEK293 M3R/RGS4 inducible, Fluo-4 calcium flux; active compounds read high; triggered by carbachol at its EC20; P49798; AID 463165; B-score at 10 µM; 310,000 tested, 0.45% active;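 active means B-score, a plate-corrected calcium signal, over three deviations above library mean, with baseline fluorescence within five deviations of library mean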;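 further: RGS4 expression induced by doxycycline in cells with stable M3 receptor; B-score is computed from the integrated fluorescence ratio over baseline after carbachol; higher B-score means a larger calcium signal and so more RGS4 inhibition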
MrgX1 antagonist: blocks BAM8-22 activation of human MrgX1 receptor | Q96LB2 | MRGX1-HEK293 calcium flux, Fluo-4, BAM8-22 antagonism; active compounds read low | B-score at 10 µM | 310,000 tested, 1.3% active | AID 588676;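 active means calcium-response B-score plate-corrected more than 3 library SD below zero, starting fluorescence within 5 deviations, no agonist response on first addition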;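 further: peak minus trough fluorescence over baseline after final BAM8-22 challenge near maximal dose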
Target sequence (Q96LB2 whole entry, looked up): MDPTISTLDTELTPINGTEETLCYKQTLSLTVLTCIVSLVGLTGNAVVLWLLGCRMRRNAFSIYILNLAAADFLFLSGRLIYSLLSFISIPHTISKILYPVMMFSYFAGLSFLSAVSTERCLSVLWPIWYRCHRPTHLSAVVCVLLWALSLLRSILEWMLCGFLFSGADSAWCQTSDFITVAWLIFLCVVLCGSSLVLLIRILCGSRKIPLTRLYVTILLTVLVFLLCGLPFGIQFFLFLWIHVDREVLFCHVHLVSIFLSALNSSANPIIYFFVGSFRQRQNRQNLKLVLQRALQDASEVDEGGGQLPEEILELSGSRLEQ
RGS4 pot: RGS4 potentiation or activation; HEK293 M3R/inducible RGS4, carbachol calcium flux Fluo4; active compounds read low; B-score at 10 µM; 310,000 tested, 0.92% active;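 active means B-score of the integrated calcium signal more than 4 SD below the library mean, with starting fluorescence not abnormally high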;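 further: negative B-score means reduced calcium response which marks RGS4 activation or potentiation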
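Assay system: HEK293 FlpIn-TREx cells, stable M3R, doxycycline-inducible RGS4 / Probe or stimulus: carbachol, ECmax concentration / Times: overnight RGS4 induction, 30 min dye load 37 °C, 20 min compound RT / Signal: kinetic calcium fluorescence imaging with Fluo4-AM dye, 2 µM / Measure: Agonist-evoked peak-minus-minimum fluorescence over baseline, integrated ratio, B score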
MrgX1 allo act: allosterically activates human MrgX1 receptor signaling | B-score at 10 µM | 310,000 tested, 0.63% active | Q96LB2 | AID 588675 | MrgX1-HEK293, Fluo-4 calcium flux, FDSS; active compounds read high;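 active means plate-corrected calcium response at least 3 library SD above typical, normal starting fluorescence, not activating the receptor alone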;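 further: compound read alongside a low EC10 to EC30 dose of BAM8-22 agonist; peak minus trough fluorescence over baseline measured at the second addition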
PHOSPHO1 inh: PHOSPHO1 (human) inhibition; 290,000 tested, 1.1% active; AID 1565; Q8TCT1; inhibition, % at 13.3 µM; recombinant PHOSPHO1, absorbance phosphatase assay; in the data active means inhibition above about 60%
MrgX1 agonist: activates human MrgX1 receptor signaling; B-score at 10 µM; MrgX1-HEK293 cells, Fluo-4 calcium fluorescence, agonist mode; active compounds read high; Q96LB2; AID 588627; 310,000 tested, 0.44% active;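 active means calcium response B-score plate-corrected fluorescence ratio at least 3 library SD, with starting fluorescence B-score inside 5 SD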
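Assay system: stable human MrgX1 HEK293 cell line. Quantity: 15,000 cells per well. Schedule: cells plated overnight, dye loaded 0.5 h 37 °C, 0.5 h room temperature. Detection: Fluo-4 NW calcium-flux fluorescence, kinetic read. Read-out basis: peak-minus-minimum fluorescence over baseline, converted to B scores. Control set: positive and negative control wells on each plate.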
A number is an active result; 0 = inactive; - = not tested or not shown. An excerpt weighted towards active compounds, which were near 4.5% of everything screened.

SMILES	RGS4 block	MrgX1 antagonist	RGS4 pot	MrgX1 allo act	PHOSPHO1 inh	MrgX1 agonist
COc1ccc(OCC(=O)Nc2ccc3c(c2)nc(CCNC(C)=O)n3C)cc1	0	0	0	0	0	0
Cc1n[nH]c(=O)nc1N/N=C/c1ccc(O)c([N+](=O)[O-])c1	0	0	0	0	0	0
CCOc1ccc(Nc2n[nH]c(=S)s2)cc1	0	0	0	0	0	0
CCn1c(SCC(=O)N2CCN(c3ccc(Cl)cc3)CC2)nc2ccccc2c1=O	0	0	0	0	66	0
COc1ccc(N2CCN(C(CNC(=O)C(=O)NCCCn3ccnc3)c3ccco3)CC2)cc1 (stereo not drawn)	0	-4.9	0	0	0	0
Cn1c(C(=O)O)cnc1Sc1ncc(C(F)(F)F)cc1Cl	0	0	0	0	0	0
NC(=O)COC(=O)c1ccc2noc(-c3ccccc3)c2c1	0	0	0	0	0	0
Cc1cc(OCCN2CCC(Cc3ccccc3)CC2)ccc1[N+](=O)[O-]	0	0	-7.97	0	-	0
CN(C)C(CNC(=O)CCOc1ccccc1)c1ccco1 (stereo not drawn)	0	0	0	0	0	0
COc1ccc(C(=O)CSc2nccn2C)c(OC)c1	0	0	0	0	0	0
COc1ccc(OC)c(N(CC(=O)NCC2CCCO2)S(=O)(=O)c2ccccc2)c1 (stereo not drawn)	0	0	0	0	0	0
CCOC(=O)c1ccc(NC(=O)Cn2ncc(Cl)c(Cl)c2=O)cc1	0	-5.2	0	0	0	0
COc1cccc(NC(=O)c2ccc(-c3ccc([N+](=O)[O-])cc3)o2)c1	0	0	0	0	0	0
CCn1ncc(/C=C/C(=O)NCc2cn(C)nc2C)c1C	0	-4.8	0	0	0	0
Cc1cc([N+](=O)[O-])ccc1NCc1ccco1	0	0	0	0	0	0
CN(C)CCCN(Cc1ccccc1)C(=S)Nc1ccc(SC(F)F)cc1	0	0	-7.34	0	0	0
O/N=C\c1cccn1-c1ccc(Br)cc1	0	0	0	0	0	0
Cc1ccc(S(=O)(=O)N2CCCCC2C(=O)N2CCN(C)CC2)cc1 (stereo not drawn)	0	0	0	0	61.5	0
Cc1cccc(OCc2n(CC(=O)OC3CC(C)CCC3C(C)C)c3ccccc3[n+]2C)c1 (stereo not drawn)	0	-9.64	-12.3	0	0	0
Cc1ccc(-n2c(Cn3nc(C(F)(F)F)cc3C)n[nH]c2=S)cc1	0	0	0	0	80.9	0
C[C@H]1C=C(C(=O)N2CCOCC2)O[C@@H](OCc2ccc(CO)cc2)C1	0	0	0	0	0	0
COC(=O)C1(C(C[N+](=O)[O-])c2ccco2)C(=O)NCC1c1ccccc1 (stereo not drawn)	0	0	0	0	0	42
O=C(COc1ccccc1Cl)Nc1ccc2c(c1)C(=O)NC2=O	0	0	0	0	0	0
CCOC(=O)c1c(-c2ccccc2)csc1NC(=O)CSc1nnc(C)s1	0	0	0	0	0	0
CC1Cc2ccccc2N1S(=O)(=O)c1cccc(C(=O)NCCCn2ccnc2)c1 (stereo not drawn)	0	0	0	0	0	0
SMILES	RGS4 block	MrgX1 antagonist	RGS4 pot	MrgX1 allo act	PHOSPHO1 inh	MrgX1 agonist
O=[N+]([O-])c1ccccc1S(=O)(=O)Nc1nc2ccccc2s1	0	0	0	0	0	0
Cc1cc(Br)ccc1NC(=S)NCCc1ccccc1	0	0	0	0	0	0
CC12CCC(C/C1=N/OC(=O)c1cccc([N+](=O)[O-])c1)C2(C)C (stereo not drawn)	0	0	0	9.8	0	0
O=C(O)CCCN=CC1=C(O)CNC1=O	0	0	0	0	0	0
Cc1ccc(-n2c(N)c(C(N)=O)sc2=S)c(C)c1	0	0	0	0	88	0
CC(C)NC(=O)c1ccccc1NC(=O)/C=C/c1cccc([N+](=O)[O-])c1	0	-4.5	0	0	0	0
